The values that follow come from ChEMBL document CHEMBL3351721, “Cyclic adenosine 5'-diphosphate ribose analogs without a "southern" ribose inhibit ADP-ribosyl cyclase-hydrolase CD38” (J Med Chem, 2014).

In series [1] the target is T1, ADP-ribosyl cyclase/cyclic ADP-ribose hydrolase 1 (Homo sapiens, UniProt P28907).
T1 sequence (P28907 whole entry): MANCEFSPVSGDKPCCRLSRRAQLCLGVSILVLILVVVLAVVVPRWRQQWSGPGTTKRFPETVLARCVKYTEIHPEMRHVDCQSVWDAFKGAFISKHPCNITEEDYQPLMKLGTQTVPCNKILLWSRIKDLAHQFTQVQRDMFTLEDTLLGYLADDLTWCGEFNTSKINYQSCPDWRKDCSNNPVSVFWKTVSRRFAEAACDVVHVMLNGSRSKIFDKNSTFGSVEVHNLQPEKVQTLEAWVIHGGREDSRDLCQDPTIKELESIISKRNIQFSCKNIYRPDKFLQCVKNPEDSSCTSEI
Briefly: Drug metabolism assessed as human CD38 catalytic domain-mediated compound hydrolysis at 1 mM by RP-HPLC method. In kind it is ADME. To be noted: 1000 µM. The essentials:
(§1)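 Human CD38 catalytic domain diluted in 20 mM Tris-HCl pH 8 to 4 mg/mL or 1 μg/mL, added to inhibitor (1 mM final) at room temperature; no-enzyme control run in parallel. At time points, aliquots diluted 20-fold in water and analysed by RP-HPLC: isocratic elution, 1 mL/min, ion-pair buffer 0.17% cetrimide and 45% phosphate buffer (pH 6.4) in MeOH, photodiode array detection 210–350 nm.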

Series [2] in a line: Retention time of the compound using 1 mM 8-NH2-N9-butyl-cIDPR in presence of human CD38 catalytic domain by RP-HPLC method. In kind it is physicochemical. The essentials:
as §1

Series [3] has as its target T1, ADP-ribosyl cyclase/cyclic ADP-ribose hydrolase 1. In words: Drug level assessed as human CD38 catalytic domain-mediated compound formation using 1 mM 8-NH2-N9-butyl-cIDPR by RP-HPLC method. In kind it is ADME. Summed up: as §1
Series [4] in a line: Retention time of the compound at 1 mM in presence of human CD38 catalytic domain by RP-HPLC method. In kind it is physicochemical. Conditions: 1000 µM. Summed up:
as §1

Series [5] concerns the target T1, ADP-ribosyl cyclase/cyclic ADP-ribose hydrolase 1. In words: Drug metabolism assessed as human CD38 catalytic domain-mediated compound hydrolysis by measuring 8-NH2-N9-butyl-IDPR level at 1 mM by RP-HPLC method. In kind it is ADME. To be noted: 1000 µM. The essentials: as §1
For series [6] the target is unchanged. In words: Drug metabolism assessed as human CD38 catalytic domain-mediated compound hydrolysis at 1 mM using 1 ug/mL CD38 by RP-HPLC method. The series is classed as ADME. To be noted: 1000 µM. The essentials:
as §1

Series [7] shares this target. Briefly: Drug metabolism assessed as human CD38 catalytic domain-mediated compound hydrolysis at 1 mM using 4 mg/mL CD38 by RP-HPLC method. In kind it is ADME. Conditions: 1000 µM. Summed up:
as §1

Series [8] shares this target. In words: Inhibition of human CD38 catalytic domain assessed as reduction in cADPR hydrolysis incubated for 10 mins by fluorimetric cycling assay.

As for `O=c1c2ncn3c2ncn1[C@@H]1O[C@H](COP(=O)(O)OP(=O)(O)OCCCC3)[C@@H](O)[C@H]1O`, the Drug metabolism result in series [1] is listed as “metabolite_detected”.

For the molecule `O=c1c2nc(Br)n3c2ncn1[C@@H]1O[C@H](COP(=O)(O)OP(=O)(O)OCCCC3)[C@@H](O)[C@H]1O`, in series [1], the Drug metabolism result is given as “metabolite_detected”.

On to `Nc1nc2c(=O)[nH]cnc2n1CCCCOP(=O)(O)OP(=O)(O)OC[C@H]1OC(O)[C@H](O)[C@@H]1O` (some centres not stated), for which the Retention_time in series [2] came to 10.6 min. The Drug metabolism entry in series [3] is “metabolite_detected”.

On to `Nc1nc2c(=O)n3cnc2n1CCCCOP(=O)(O)OP(=O)(O)OC[C@H]1O[C@@H]3[C@H](O)[C@@H]1O`, for which the Retention_time in series [4] was determined as 9.1 min. The Drug metabolism entry in series [5] is given as “metabolite_detected”; in series [6], “metabolite_notdetected”; in series [7], “metabolite_detected”.

With `O=c1c2ncn3c2ncn1[C@@H]1O[C@H](COP(=O)(O)OP(=O)(O)OC[C@H]2O[C@@H]3[C@H](O)[C@@H]2O)[C@@H](O)[C@H]1O`, the IC50 in series [8] was 276 µM. Further, the Drug metabolism result in series [1] was “metabolite_detected”; in series [6] it was “metabolite_notdetected”; in series [7] it was “metabolite_detected”.
